Screens as filed in PubChem.
DYRK1A inh – inhibitors of rat Dyrk1A kinase | Q63470 | ADP-Glo luminescence, NFATc1 peptide | inhibition, % at 12.5 µM | 310,000 tested, 0.43% active | AID 504441; in the data active = inhibition above about 50%;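 also: plate controls were vehicle with enzyme for no effect and no enzyme for full effect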
GSK3B inh – inhibitors of human GSK3beta kinase | 300,000 tested, 0.038% active | P49841 | AID 2097 | GST-GSK3beta kinase, ADP-Glo luminescence, 60 min; active compounds read low | activity score (negative = inhibition), % at 10 µM;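 active = more than half of replicate wells score below -50%, meaning over 50% inhibition versus plate controls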;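 also: 0% = median DMSO wells and -100% = median GW8510 positive control wells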
Target sequence (P49841 whole entry, looked up): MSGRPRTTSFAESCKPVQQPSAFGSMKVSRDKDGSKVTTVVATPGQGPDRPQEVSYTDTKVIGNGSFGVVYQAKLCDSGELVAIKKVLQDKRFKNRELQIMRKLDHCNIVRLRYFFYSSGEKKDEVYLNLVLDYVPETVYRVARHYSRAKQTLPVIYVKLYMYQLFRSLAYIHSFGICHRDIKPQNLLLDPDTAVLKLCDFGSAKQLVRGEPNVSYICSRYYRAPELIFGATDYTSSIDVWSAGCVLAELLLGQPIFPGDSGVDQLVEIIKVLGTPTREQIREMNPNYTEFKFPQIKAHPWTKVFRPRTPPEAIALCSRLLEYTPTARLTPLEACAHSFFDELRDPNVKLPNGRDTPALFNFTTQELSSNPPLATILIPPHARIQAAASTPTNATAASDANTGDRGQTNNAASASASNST
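Test system: GST-fused GSK3beta enzyme, cell-free | Quantity: 1.6 ng GST-GSK3beta enzyme per well | Reagent: 25 µM ATP with peptide substrate | Schedule: 60 min enzyme reaction, room temperature | Signal: Luminescent ADP-Glo measurement of ADP formed | Read-out basis: Score relative to plate controls | Control set: DMSO and 20 µM GW8510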
STK33 inh – human STK33 kinase inhibition; AID 2661; inhibition, % at 10 µM; purified STK33, MBP phosphorylation, ADP-Glo luminescence; Q9BYT3; 320,000 tested, 0.073% active;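 active = inhibition at or above 25%, using the most active replicate where run in duplicate; inactive = inhibition below 25%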
CDK5 inh – inhibitors of human CDK5/p35 kinase; Q00535+Q15078; Recombinant CDK5/p35, ADP-Glo luminescence, 60 min; inhibition, % at 10 µM; 330,000 tested, 0.01% active; AID 488839;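 active = highest replicate inhibition of at least 50% and at least 75% of replicates reaching 50%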;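 also: plate controls were DMSO neutral control for no effect and GW8510 at 10 µM for full effect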
GSK3 alpha inh – blocks human GSK-3 alpha kinase | 320,000 tested, 0.1% active | inhibition, % at 10 µM | AID 2650 | P49840 | ADP-Glo luminescence, 60 min;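 active = more than half of replicates show inhibition above 20%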;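 also: GST-tagged GSK-3 alpha with peptide substrate and 25 µM ATP; 0% = DMSO neutral wells and 100% = GW8510 positive control wells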
ADP-Glo artifact – interferes with ADP-Glo luciferase readout without Dyrk1A. shares compounds with DYRK1A inh. ADP-Glo luciferase artifact assay, no Dyrk1A, luminescence. AC50, µM (top dose mostly 12 µM), inactives show at the top dose activity change, negative = inhibition. 1,300 tested, under 10 active. AID 588348;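 active = fitted half-maximal dose AC50 no more than ten times the top valid tested dose, with luminescence dropping as dose rises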
Starred values were filed as active, the others as inactive; · = no result given. Many of the other results were omitted from the sample, so hits are more common in it than they were.

SMILES	DYRK1A inh	GSK3B inh	STK33 inh	CDK5 inh	GSK3 alpha inh	ADP-Glo artifact
COc1cc(OC)cc(C(=O)N2CCN(c3ccccn3)CC2)c1	-1.6	-1.1	-2.6	2.0	-1.0	·
O=C1NC(=O)/C(=C\c2ccc(Oc3cnccn3)cc2)S1	59.1*	4.4	2.2	-1.4	-0.3	9.7%
NC(=O)CN1CCN(S(=O)(=O)c2ccc(Br)cc2)CC1	0.6	1.3	0.0	-9.9	-0.5	·
COc1ccc(/C=C/C(=O)Nc2cccc(C(C)=O)c2)cc1	56.2*	1.4	1.9	-1.6	-3.4	6.5%
CCN1CCN(c2cc(C)c3cc(NC(=O)c4ccncc4)ccc3n2)CC1	0.9	3.4	0.1	1.1	-0.2	·
COC(=O)/C=C1\SC(=Nc2ccc(Cl)c(Cl)c2)NC1=O	0.6	0.3	-0.7	-2.2	-2.8	·
COc1ccc(/C=C2\SC(=S)N(C(C)C(=O)NC3C=CS(=O)(=O)C3)C2=O)cc1 (stereo not drawn)	76.6*	-1.7	0.3	0.6	-1.8	8.4%
Cc1ccc(N(CC(=O)NC2CCCC2)C(=O)CNC(=O)c2cccs2)c(C)c1	6.6	-0.6	-1.8	-4.4	-1.9	·
N#Cc1c(N)n(C2OC(CO)C(O)C2O)c2ncnc(N)c12 (stereo not drawn)	95.5*	·	·	57.1*	·	9.0%
FC(F)(F)c1ccc(C2Nc3cccc4cccc(c34)N2)cc1	6.9	·	·	1.6	·	·
Cc1nnc2c3ccccc3c(-c3cccs3)nn12	60.4*	-15.2	·	-0.8	·	7.4%
CCOC(=O)c1cc(-c2ccc(C)cc2)nc2nc(SC)[nH]c(=O)c12	5.3	2.5	-0.8	-0.5	-2.7	·
O=C(Nc1cccc(-c2ccc(N3CCOCC3)nn2)c1)c1ccc(F)cc1F	-6.6	-3.4	-0.3	-4.6	-1.3	·
COc1ccccc1NS(=O)(=O)c1cc(C(=O)N2CC(C)CC(C)C2)ccc1C (stereo not drawn)	4.1	-3.5	-1.5	-7.3	1.0	·
CC(=O)N1c2ccc(S(=O)(=O)N3CCCC(C(=O)N4CCCC(C)C4)C3)cc2CC1C (stereo not drawn)	0.4	0.6	-1.6	0.9	-0.8	·
Cc1cc2[nH]c(=O)c(=O)[nH]c2cc1S(=O)(=O)Nc1cccc(C)c1C	-3.0	0.5	-1.1	0.8	2.6	·
O=Cc1ccc(Oc2cnccn2)cc1	0.6	2.1	-2.3	3.7	·	·
Nc1ncnc2c1ncn2C1O[C@H](CO)[C@@H](O)[C@@H]1O (stereo partly drawn)	15.3	·	2.7	1.5	0.3	·
CCOC(=O)c1nnn(-c2nonc2N)c1-c1cccc2ccccc12	-3.2	-5.3	2.3	2.0	11.9	·
NNc1nccc(Nc2ccccc2C(=O)O)n1	83.5*	-59.6*	19.8	-2.0	68.9*	8.9%
COc1ccc2cc3cc(C(=O)NCCCN4CCOCC4)oc3nc2c1	57.6*	-3.3	0.5	0.2	3.1	9.1%
O=C(Cn1c2ccccc2c(=O)c2cc([N+](=O)[O-])ccc21)Nc1ccccc1Cl	0.3	-3.1	9.8	0.9	4.2	·
Cc1ccc(NC2=C(N3CCCCC3)C(=O)c3ccccc3C2=O)cc1	51.6*	0.2	-1.2	-0.3	-0.8	8.7%
CCN(CC)Cc1c(C(=O)N/N=C/c2cccc3ccccc23)nnn1-c1nonc1N	2.8	2.0	1.2	2.1	3.3	·
O=c1c(O)c(-c2cc(O)c(O)c(O)c2)oc2cc(O)cc(O)c12	89.6*	·	37.3*	14.5	61.6*	8.5%
SMILES	DYRK1A inh	GSK3B inh	STK33 inh	CDK5 inh	GSK3 alpha inh	ADP-Glo artifact
Cc1cc(O)c2c(c1)C(=O)c1cc(O)cc(O)c1C2=O	66.4*	-7.7	4.0	-1.5	13.5	7.4%
O=C(COc1ccc2c(c1)OCO2)Nc1cccc(F)c1	-4.8	-0.5	-0.5	-1.9	-0.9	·
CC12CCC(C(=O)Nc3nc4ccc(Br)cc4s3)(OC1=O)C2(C)C (stereo not drawn)	81.8*	-0.4	0.2	0.0	-1.0	7.2%
COC(=O)c1oc2ccc(OC)cc2c1N	69.6*	-7.0	1.3	0.7	5.4	10.5%
S=c1sc2ccccc2n1CCc1ccncc1	62.2*	-19.9	9.1	0.3	34.6	9.9%
O=C(CCn1c(=O)oc2cc(Cl)ccc21)Nc1ccc(N2CCOCC2)cc1	-0.5	2.3	-0.1	0.4	2.5	·
N#CC1=C(N)Oc2ccc3ccc(O)cc3c2C1c1ccsc1 (stereo not drawn)	76.7*	-1.4	·	7.1	·	6.7%
COc1ccc2nc(-n3c(O)c(C4=c5ccccc5=NC4=O)[nH]c3=S)sc2c1	63.0*	1.0	1.7	2.4	5.1	7.9%
COc1ccc2cc(C(N)=O)c(=Nc3ccc(C)cc3)oc2c1	30.8	5.9	0.5	1.1	-0.4	·
COc1cccc(/C=N/n2c(COc3ccccc3)n[nH]c2=S)c1O	57.2*	-2.0	2.6	4.7	22.9	8.9%
CC(=O)C[C@@H](O)CC(=O)[C@@H]1OC(=O)[C@H](C)CCCCc2ccccc21	-3.2	·	·	0.7	·	·
O=C1c2ccccc2-c2onc3ccc(NCCCn4ccnc4)c1c23	·	-29.4	47.6*	·	62.8*	·
Cc1ccc(CNC(=O)c2cc3c(=O)n(C)c4ccccc4c3n2C)o1	62.4*	0.6	-0.5	-1.1	·	6.5%
CCN1CCN(CCCNC(=O)c2cc3cc4ccc(OC)cc4nc3o2)CC1	87.9*	-8.7	0.1	-1.8	3.8	7.3%
CCCn1c(NCc2ccco2)nc2c1c(=O)n(C)c(=O)n2C	-2.3	-6.8	-1.6	1.2	0.1	·
Cc1ccnc(N=O)c1	1.5	·	·	-0.6	·	·
CCC(=O)N(c1nnc(SCC(=O)c2ccc[nH]2)s1)C1CC1	0.3	·	-0.4	2.1	-2.8	·
Cc1ccc(C(=O)Nc2ccnc(-c3cccnc3)n2)cc1	59.6*	-2.9	·	-0.2	2.4	9.1%
O=c1c(O)c(-c2ccccc2)oc2cc(O)cc(O)c12	74.8*	·	·	1.0	·	5.6%
CC1=C(C#N)C(C(F)(F)F)(C(F)(F)F)N=C(c2ccco2)N1	5.2	-5.3	-0.5	-0.5	-1.9	·
COc1ccc(C(=O)N2CCN(c3c(C)cccc3C)CC2)cc1OC	58.5*	0.9	-0.7	-0.6	·	8.7%
O=C(N/N=C/c1ccc(F)c(F)c1)c1cc2c(s1)-c1ccccc1CC2	-0.4	0.1	0.4	-1.8	-2.2	·
c1cncc(-c2nc(NCc3ccco3)c3ccccc3n2)c1	53.0*	-3.5	5.2	0.6	11.2	10.4%
Cc1cc(C(=O)Nc2cccc3c2O[C@@H](CN(C)S(C)(=O)=O)[C@H](C)CN([C@@H](C)CO)C3=O)n(C)n1	7.0	·	·	1.4	·	·
